Laboratory results published in ChEMBL document CHEMBL1795264, “Deglycobleomycin A6 analogues modified in the methylvalerate moiety” (Bioorg Med Chem, 2011).
The source made the active and inactive calls. The calls are words filed in the database; no cut-off is given here.

Legend:
Nucleic Acid [1] = experiment: Induction of Escherichia coli [5'-32P]-end labeled 158-base pair of pBR322 DNA cleavage using bromophenol blue and xylene cyanol FF at 1 to 10 uM after 30 mins by phosphorimager analysis in presence of equimolar Fe2+
Nucleic Acid [2] = experiment: Induction of Escherichia coli [5'-32P]-end labeled 64-nucleotide hairpin DNA base pair of pBR322 DNA cleavage using bromophenol blue and xylene cyanol FF at 5 to 20 uM after 30 mins by phosphorimager analysis in presence of equimolar Fe2+; type: nucleic-acid assay
In short: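 64-nt hairpin DNA, 5'-32P-labelled with T4 polynucleotide kinase and purified on 16% polyacrylamide gel, 30,000 cpm, exposed to Fe2+ plus deglycoBLM in 50 mM Tris–HCl pH 8.0 at room temperature for 30 min. Dried, heated 90 °C 10 min in formamide loading buffer, then run on denaturing 16% polyacrylamide/7 M urea gel at 1800 V for 2.5 h.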

Nucleic Acid [3] = experiment: Induction of Escherichia coli supercoiled pBR322 DNA cleavage assessed as formation of nicked DNA using bromophenol blue at 1 to 4 uM after 30 mins by agarose gel electrophoresis analysis in presence of equimolar Fe2+; type: nucleic-acid assay
Nucleic Acid [4] = experiment: Induction of Escherichia coli [5'-32P]-end labeled 158-base pair of pBR322 DNA cleavage at A15 site using bromophenol blue and xylene cyanol FF at 1 to 10 uM after 30 mins by phosphorimager analysis in presence of equimolar Fe2+; type: nucleic-acid assay
In short: (§1)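 158-bp pBR322 restriction fragment (HindIII cut, dephosphorylated, 5'-32P-labelled with T4 polynucleotide kinase, EcoRV cut), 30,000 cpm, treated with Fe2+ plus deglycoBLM in 50 mM Tris–HCl pH 8.0 at room temperature for 30 min. Supernatant removed under vacuum, pellet heated 90 °C 10 min in formamide loading buffer and chilled on ice before denaturing gel analysis.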

Nucleic Acid [5] = experiment: Induction of Escherichia coli supercoiled pBR322 DNA cleavage assessed as formation of linear form of DNA using bromophenol blue at 4 uM after 30 mins by agarose gel electrophoresis analysis in presence of equimolar Fe2+; type: nucleic-acid assay
Nucleic Acid [6] = experiment: Induction of Escherichia coli [5'-32P]-end labeled 158-base pair of pBR322 DNA cleavage at G12 site using bromophenol blue and xylene cyanol FF at 1 to 10 uM after 30 mins by phosphorimager analysis in presence of equimolar Fe2+; type: nucleic-acid assay
In short: as §1

Nucleic Acid [7] = experiment: Induction of Escherichia coli [5'-32P]-end labeled 158-base pair of pBR322 DNA cleavage at 5'-CG35-3' site using bromophenol blue and xylene cyanol FF at 1 to 10 uM after 30 mins by phosphorimager analysis in presence of equimolar Fe2+; type: nucleic-acid assay
In short: as §1

Nucleic Acid [8] = experiment: Induction of Escherichia coli [5'-32P]-end labeled 158-base pair of pBR322 DNA cleavage at 5'-GT14-3' site using bromophenol blue and xylene cyanol FF at 1 to 10 uM after 30 mins by phosphorimager analysis in presence of equimolar Fe2+; type: nucleic-acid assay
In short: as §1

Nucleic Acid [9] = experiment: Induction of Escherichia coli [5'-32P]-end labeled 158-base pair of pBR322 DNA cleavage at 5'-GT27-3' site using bromophenol blue and xylene cyanol FF at 1 to 10 uM after 30 mins by phosphorimager analysis in presence of equimolar Fe2+; type: nucleic-acid assay
In short: as §1

Nucleic Acid [10] = experiment: Induction of Escherichia coli [5'-32P]-end labeled 158-base pair of pBR322 DNA cleavage at 5'-GT17-3' site using bromophenol blue and xylene cyanol FF at 1 to 10 uM after 30 mins by phosphorimager analysis in presence of equimolar Fe2+; type: nucleic-acid assay
In short: as §1

Nucleic Acid [11] = experiment: Induction of Escherichia coli [5'-32P]-end labeled 158-base pair of pBR322 DNA cleavage at 5'-CG11-3' site using bromophenol blue and xylene cyanol FF at 1 to 10 uM after 30 mins by phosphorimager analysis in presence of equimolar Fe2+; type: nucleic-acid assay
In short: as §1

Row | SMILES | Activity (Nucleic Acid [1]) | Activity (Nucleic Acid [2]) | Activity (Nucleic Acid [3]) | Activity (Nucleic Acid [4]) | Activity (Nucleic Acid [5]) | Activity (Nucleic Acid [6]) | Activity (Nucleic Acid [7]) | Activity (Nucleic Acid [8]) | Activity (Nucleic Acid [9]) | Activity (Nucleic Acid [10]) | Activity (Nucleic Acid [11])
1 | Cc1c(N)nc([C@H](CC(N)=O)NC[C@H](N)C(N)=O)nc1C(=O)N[C@@H](Cc1c[nH]cn1)C(=O)N[C@H](Cc1ccccc1Br)[C@@H](O)[C@H](C)C(=O)N[C@H](C(=O)NCCc1nc(-c2nc(C(=O)NCCCNCCCCNCCCN)cs2)cs1)[C@@H](C)O | Active | Active | Active | inactive | Active | inactive |  |  |  |  | 
2 | Cc1c(N)nc([C@H](CC(N)=O)NC[C@H](N)C(N)=O)nc1C(=O)N[C@@H](Cc1c[nH]cn1)C(=O)N[C@H](C)[C@@H](O)[C@H](C)C(=O)N[C@H](C(=O)NCCc1nc(-c2nc(C(=O)NCCCNCCCCN)cs2)cs1)[C@@H](C)O |  | Active | Active |  |  |  |  |  |  |  | 
3 | Cc1c(N)nc([C@H](CC(N)=O)NC[C@H](N)C(N)=O)nc1C(=O)N[C@@H](Cc1c[nH]cn1)C(=O)N[C@H](CC(C)C)[C@@H](O)[C@H](CC(C)C)C(=O)N[C@H](C(=O)NCCc1nc(-c2nc(C(=O)NCCCNCCCCNCCCN)cs2)cs1)[C@@H](C)O | Active | Active | Active | inactive | Active | inactive |  |  |  |  | 
4 | Cc1c(N)nc([C@H](CC(N)=O)NC[C@H](N)C(N)=O)nc1C(=O)N[C@@H](Cc1c[nH]cn1)C(=O)N[C@@H]([C@@H](O)[C@H](C)C(=O)N[C@H](C(=O)NCCc1nc(-c2nc(C(=O)NCCCNCCCCNCCCN)cs2)cs1)[C@@H](C)O)C(C)(C)C |  | Active | Active |  |  |  | Active | Active | Active | Active | Active
5 | Cc1ccccc1C[C@@H](NC(=O)[C@H](Cc1c[nH]cn1)NC(=O)c1nc([C@H](CC(N)=O)NC[C@H](N)C(N)=O)nc(N)c1C)[C@@H](O)[C@H](C)C(=O)N[C@H](C(=O)NCCc1nc(-c2nc(C(=O)NCCCNCCCCNCCCN)cs2)cs1)[C@@H](C)O | Active | Active | Active | inactive |  | inactive |  |  |  |  | 
6 | Cc1c(N)nc([C@H](CC(N)=O)NC[C@H](N)C(N)=O)nc1C(=O)N[C@@H](Cc1c[nH]cn1)C(=O)N[C@H](CC(C)C)[C@@H](O)[C@H](C)C(=O)N[C@H](C(=O)NCCc1nc(-c2nc(C(=O)NCCCNCCCCNCCCN)cs2)cs1)[C@@H](C)O |  | Active | Active |  |  |  | Active | Active | Active | Active | Active
7 | CC[C@@H](C)C(NC(=O)[C@H](Cc1c[nH]cn1)NC(=O)c1nc([C@H](CC(N)=O)NC[C@H](N)C(N)=O)nc(N)c1C)[C@@H](O)[C@H](C)C(=O)N[C@H](C(=O)NCCc1nc(-c2nc(C(=O)NCCCNCCCCNCCCN)cs2)cs1)[C@@H](C)O (single isomer, unassigned) |  | Active | Active | Active |  | Active | Active | Active | Active | Active | Active
8 | Cc1c(N)nc([C@H](CC(N)=O)NC[C@H](N)C(N)=O)nc1C(=O)N[C@@H](Cc1c[nH]cn1)C(=O)N[C@H](CC1CCCCC1)[C@@H](O)[C@H](C)C(=O)N[C@H](C(=O)NCCc1nc(-c2nc(C(=O)NCCCNCCCCNCCCN)cs2)cs1)[C@@H](C)O | Active | Active | Active | inactive | Active | inactive |  |  |  |  | 
9 | Cc1c(N)nc([C@H](CC(N)=O)NC[C@H](N)C(N)=O)nc1C(=O)N[C@@H](Cc1c[nH]cn1)C(=O)N[C@H](C)[C@@H](O)[C@H](Cc1ccccc1)C(=O)N[C@H](C(=O)NCCc1nc(-c2nc(C(=O)NCCCNCCCCNCCCN)cs2)cs1)[C@@H](C)O | Active | Active | Active | inactive | Active | inactive |  |  |  |  | 
10 | Cc1c(N)nc([C@H](CC(N)=O)NC[C@H](N)C(N)=O)nc1C(=O)N[C@@H](Cc1c[nH]cn1)C(=O)N[C@H](Cc1ccccc1)[C@@H](O)[C@H](C)C(=O)N[C@H](C(=O)NCCc1nc(-c2nc(C(=O)NCCCNCCCCNCCCN)cs2)cs1)[C@@H](C)O | Active | Active | Active | inactive | Active | inactive |  |  |  |  | 
11 | CCCC[C@H](C(=O)N[C@H](C(=O)NCCc1nc(-c2nc(C(=O)NCCCNCCCCNCCCN)cs2)cs1)[C@@H](C)O)[C@H](O)[C@@H](C)NC(=O)[C@H](Cc1c[nH]cn1)NC(=O)c1nc([C@H](CC(N)=O)NC[C@H](N)C(N)=O)nc(N)c1C | Active | Active | Active | inactive | Active | inactive |  |  |  |  | 
12 | Cc1c(N)nc([C@H](CC(N)=O)NC[C@H](N)C(N)=O)nc1C(=O)N[C@@H](Cc1c[nH]cn1)C(=O)N[C@H](C)[C@@H](O)[C@H](CC(C)C)C(=O)N[C@H](C(=O)NCCc1nc(-c2nc(C(=O)NCCCNCCCCNCCCN)cs2)cs1)[C@@H](C)O | Active | Active | Active | inactive | Active | inactive |  |  |  |  | 
